# Published values collected from several papers.
# Protocols differ between the studies behind these lines.
# Observed: cell growth or viability
Compound,cell line,test,setting,measurement,result
CC1(C)C(=O)NC2=C1C(=O)C(=O)c1ccccc12,CAL-27,,72 h,IC50,2880 nM
COc1ccc(-c2ccc(-c3ccc(C(=N)N)nc3)s2)cc1Cl,UO-31,,,GI50,1550 nM
Cc1n(Cc2ccc3ccccc3n2)cc[n+]1Cc1ccc2ccccc2c1,HOP-62,SRB,,TGI,6660 nM
Cc1ccc2cncc(N3CCc4c(cc(Cn5ccnc5)cc4-c4cn(C)nc4C(F)(F)F)C3=O)c2c1,K562,ATP luminescence,5 days,GI50,4900 nM
COc1cc(-c2ccc(-c3ccc(C(=N)N)nc3)s2)cc(OC)c1OC,UO-31,,,GI50,1880 nM
CCc1n(Cc2ccc3ccccc3n2)cc[n+]1Cc1ccc2ccccc2n1,HOP-92,SRB,,TGI,521 nM
CC(C)(C=O)Cc1cc(C(C)(C)C)c(O)c(C(C)(C)C)c1,CAL-27,,72 h,IC50,> 20000 nM
COc1cccc(Oc2ccccc2NC(=O)CNC(=O)c2cccc3ccccc23)c1,UO-31,SRB,48 h,GI50,1820 nM
CCCc1n(Cc2ccc3ccccc3n2)cc[n+]1Cc1ccc2ccccc2c1,HOP-92,SRB,,TGI,1120 nM
COc1cccc2c1C(=O)c1c(O)c3c(c(O)c1C2=O)C[C@@](O)(C(=O)CO)C[C@@H]3O[C@H]1C[C@H](N)[C@H](O)[C@H](C)O1,MCF-10A,,48 h,IC50,77000 nM
CC(C)C[C@H](NC(=O)[C@H](Cc1ccccc1)NC(=O)c1cnccn1)B(O)O,OVK18,ATP luminescence,,IC50,8.8 nM
CCc1n(Cc2ccc3ccccc3n2)cc[n+]1Cc1ccc2ccccc2c1,HOP-62,SRB,,TGI,7020 nM
COc1ccc(-c2ccc(-c3ccc(C(=N)N)nc3)s2)cc1,UO-31,,,GI50,1640 nM
c1ccc(-c2n(Cc3ccc4ccccc4c3)cc[n+]2Cc2ccc3ccccc3c2)cc1,HOP-62,SRB,,TGI,3230 nM
Cc1cc(C)n(C(=S)[S][Au][PH](CCCCCC[PH]([Au][S]C(=S)n2nc(C)cc2C)(c2ccccc2)c2ccccc2)(c2ccccc2)c2ccccc2)n1,UO-31,,,GI50,482 nM
